Here are results for one compound from publication PMC6977399 (Clinical Pharmacology and Therapeutics, 2019).

In data set [1] the target is CYP2D6 (Homo sapiens, UniProt P10635). Description: CYP inhibition in human liver microsomes. To be noted: up to 15 μM. The class given is in vitro ADME. In general terms: Microsomes from liver hold many membrane-bound enzymes, among them those of drug oxidation.
For data set [2], the target named is T1, CYP2B6 (Homo sapiens, UniProt P20813).
T1 sequence (P20813 1-491): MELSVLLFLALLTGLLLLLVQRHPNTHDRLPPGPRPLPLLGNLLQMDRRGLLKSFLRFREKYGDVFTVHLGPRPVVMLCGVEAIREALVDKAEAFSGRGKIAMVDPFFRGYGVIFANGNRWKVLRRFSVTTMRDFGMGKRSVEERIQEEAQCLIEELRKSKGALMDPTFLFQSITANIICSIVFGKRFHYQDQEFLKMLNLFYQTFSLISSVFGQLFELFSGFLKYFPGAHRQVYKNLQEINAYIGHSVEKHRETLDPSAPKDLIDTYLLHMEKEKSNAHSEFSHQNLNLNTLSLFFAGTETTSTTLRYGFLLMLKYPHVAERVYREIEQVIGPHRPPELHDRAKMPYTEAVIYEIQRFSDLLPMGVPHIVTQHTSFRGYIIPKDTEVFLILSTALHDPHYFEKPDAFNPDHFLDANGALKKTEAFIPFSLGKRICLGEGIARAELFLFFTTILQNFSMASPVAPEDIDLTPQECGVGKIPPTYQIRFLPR
Put plainly: CYP inhibition in human liver microsomes. The class given is in vitro ADME. The settings on record: up to 50 μM. The essentials: (§1)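 Reversible inhibition: test compound pre-incubated 10 min at 37°C with pooled human liver microsomes plus an isoform-selective probe substrate. Reaction started with NADPH (1.3 mM), then quenched with 3% formic acid in acetonitrile containing internal standard. CYP-specific metabolite formation measured by LC-MS/MS. Activity expressed as % control = (peak area ratio with compound / without compound) × 100.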

Data set [3] concerns the target CYP2C9 (Homo sapiens, UniProt P11712). Description: CYP inhibition in human liver microsomes. The class given is in vitro ADME. The settings on record: up to 50 μM. The procedure, abridged:
as §1

Data set [4] concerns the target T2, human OAT3 (Homo sapiens, UniProt Q8TCC7).
T2 sequence (Q8TCC7 1-542): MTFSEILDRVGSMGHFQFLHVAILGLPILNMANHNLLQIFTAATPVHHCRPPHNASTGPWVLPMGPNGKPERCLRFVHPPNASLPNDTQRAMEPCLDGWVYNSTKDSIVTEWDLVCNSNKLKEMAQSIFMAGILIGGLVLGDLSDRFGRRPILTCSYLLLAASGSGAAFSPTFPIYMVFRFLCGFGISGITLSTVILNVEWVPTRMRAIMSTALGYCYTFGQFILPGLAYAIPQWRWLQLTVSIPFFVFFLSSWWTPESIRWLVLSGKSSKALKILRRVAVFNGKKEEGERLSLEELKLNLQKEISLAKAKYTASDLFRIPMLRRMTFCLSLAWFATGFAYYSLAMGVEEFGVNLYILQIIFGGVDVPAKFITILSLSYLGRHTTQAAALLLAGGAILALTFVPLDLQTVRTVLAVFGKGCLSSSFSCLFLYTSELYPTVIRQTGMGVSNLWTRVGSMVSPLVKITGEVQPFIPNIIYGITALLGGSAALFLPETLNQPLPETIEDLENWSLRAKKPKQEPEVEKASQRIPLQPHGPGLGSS
Put plainly: Inhibition of OAT3-mediated estrone-3-sulfate uptake in HEK293 cells. The class given is in vitro ADME. The essentials:
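HEK293 cells stably expressing human OAT3, with mock-transfected HEK293 as control cells. Uptake was run at 37°C in HK buffer (pH 7.4) with 1 μM ³H-estrone-3-sulfate plus test compound or DMSO vehicle. Cells were washed twice, lysed in 0.1 M NaOH, and counted by liquid scintillation. Transporter-specific uptake was taken as uptake in transfected cells minus uptake in control cells.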

Data set [5] concerns the target CYP3A. Description: Time-dependent inhibition of CYP3A in human liver microsomes. The class given is in vitro ADME. To be noted: for kinact: human.
Data set [6] has as its system CYP3A. To be noted: 200 mg b.i.d.; based on MDZ AUC increase, weak > 1.25 to < 2-fold.
Data set [7] addresses T3, OATP1B3 (Homo sapiens, UniProt Q9NPD5).
T3 sequence (Q9NPD5 1-702): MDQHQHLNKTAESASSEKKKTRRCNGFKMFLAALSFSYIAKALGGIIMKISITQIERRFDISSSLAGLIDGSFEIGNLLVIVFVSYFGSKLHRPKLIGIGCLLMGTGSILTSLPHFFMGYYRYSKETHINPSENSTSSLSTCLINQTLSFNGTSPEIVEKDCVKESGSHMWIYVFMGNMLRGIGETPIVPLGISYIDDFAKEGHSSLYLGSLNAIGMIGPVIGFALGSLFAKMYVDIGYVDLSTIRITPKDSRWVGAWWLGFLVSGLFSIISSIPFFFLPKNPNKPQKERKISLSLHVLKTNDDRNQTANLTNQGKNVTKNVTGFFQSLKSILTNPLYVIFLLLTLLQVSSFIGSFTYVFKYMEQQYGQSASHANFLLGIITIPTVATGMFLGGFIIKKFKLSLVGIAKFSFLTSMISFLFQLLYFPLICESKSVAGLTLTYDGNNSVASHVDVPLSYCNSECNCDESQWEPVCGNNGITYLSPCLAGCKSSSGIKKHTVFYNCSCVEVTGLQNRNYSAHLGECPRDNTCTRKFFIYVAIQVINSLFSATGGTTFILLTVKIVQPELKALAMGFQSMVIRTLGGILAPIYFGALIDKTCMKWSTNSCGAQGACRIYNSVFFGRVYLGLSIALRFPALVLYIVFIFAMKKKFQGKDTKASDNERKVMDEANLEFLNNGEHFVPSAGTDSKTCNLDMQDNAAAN
Put plainly: Inhibition of OATP1B3-mediated CCK-8 uptake in HEK293 cells. The class given is in vitro ADME.

Data set [8] deals with Bruton's tyrosine kinase. To be noted: phase I studies; cited from earlier work.

Sequence of CYP2C9 (P11712 whole entry): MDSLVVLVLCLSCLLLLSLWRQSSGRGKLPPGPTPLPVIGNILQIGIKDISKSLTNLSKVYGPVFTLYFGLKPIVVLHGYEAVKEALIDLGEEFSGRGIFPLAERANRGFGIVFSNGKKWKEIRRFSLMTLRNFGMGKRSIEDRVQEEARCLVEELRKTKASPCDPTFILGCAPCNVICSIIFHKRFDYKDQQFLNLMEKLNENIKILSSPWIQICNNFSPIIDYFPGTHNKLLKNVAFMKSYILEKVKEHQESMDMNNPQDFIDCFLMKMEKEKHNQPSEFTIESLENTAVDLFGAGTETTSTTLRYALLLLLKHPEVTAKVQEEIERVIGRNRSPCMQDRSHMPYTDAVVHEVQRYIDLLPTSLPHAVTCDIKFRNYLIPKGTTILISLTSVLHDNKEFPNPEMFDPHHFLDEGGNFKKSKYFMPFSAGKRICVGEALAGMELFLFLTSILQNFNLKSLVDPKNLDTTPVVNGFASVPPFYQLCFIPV
Sequence of CYP2D6 (P10635 whole entry): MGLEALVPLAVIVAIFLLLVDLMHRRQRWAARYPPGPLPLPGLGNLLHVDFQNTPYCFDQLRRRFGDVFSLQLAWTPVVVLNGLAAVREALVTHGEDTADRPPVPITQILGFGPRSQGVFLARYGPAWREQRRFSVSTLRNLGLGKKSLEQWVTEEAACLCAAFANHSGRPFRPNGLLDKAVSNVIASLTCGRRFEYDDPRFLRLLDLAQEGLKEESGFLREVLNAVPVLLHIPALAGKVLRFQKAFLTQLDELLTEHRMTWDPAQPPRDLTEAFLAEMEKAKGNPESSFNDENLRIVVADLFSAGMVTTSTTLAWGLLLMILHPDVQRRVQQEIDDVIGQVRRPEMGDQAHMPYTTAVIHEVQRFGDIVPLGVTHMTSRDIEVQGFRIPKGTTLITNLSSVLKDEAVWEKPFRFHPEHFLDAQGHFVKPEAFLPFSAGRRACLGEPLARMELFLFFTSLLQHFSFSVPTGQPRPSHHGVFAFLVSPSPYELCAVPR

As for `C[C@H]1CN(C2COC2)CCN1c1ccc(Nc2cc(-c3ccnc(N4CCn5c(cc6c5CC(C)(C)C6)C4=O)c3CO)cn(C)c2=O)nc1` [fenebrutinib], the “reversible or time-dependent inhibition of CYP2D6” value in data set [1] was “No reversible or time‐dependent inhibition”. Moreover, the “reversible or time-dependent inhibition of CYP2B6” value in data set [2] was “No reversible or time‐dependent inhibition”. The “reversible or time-dependent inhibition of CYP2C9” value in data set [3] is on record as “No reversible or time‐dependent inhibition”. Also, in data set [4] (at clinically relevant concentrations), the “inhibition of OAT3 uptake transporter” value is on record as “no evidence of inhibition”. Further, in data set [4] (up to 30 μM, the highest concentration tested, HEK293 cells), the “influence on OAT3-mediated accumulation of estrone-3-sulfate” value is “did not influence”. In data set [5], the “kinact/Ki ratio, CYP3A” value stood at 23.3 M⁻¹ s⁻¹. In data set [5] (MDZ and testosterone as probe substrates), the “time-dependent inhibition (TDI) of CYP3A” value is on record as “TDI was observed”. Besides, the inactivation rate constant (kinact) (commonly the rate constant of inactivation at saturating inhibitor) in data set [5] (probe midazolam (50 µM)) was 0.00019 s⁻¹; in data set [5] (probe testosterone (250 µM)) it was 0.00025 s⁻¹. Also, the “clinical classification as CYP3A inhibitor” value in data set [6] is “weak inhibitor”. In addition, in data set [7], the IC50 (commonly the concentration needed to halve the response being measured) amounted to 7.15 µM. In data set [7] (human, HEK293 cells stably expressing human OATP1B3, pH 7.4, probe CCK-8 (0.1 μM)), the inhibition (in general, the percentage by which the read-out fell short of the control) at 30 μM was 86.7%. Further, the “plasma concentration showing target engagement” value in data set [8] was 100 nM.
